Published values collected from several papers.
Protocols differ between the studies behind these lines.
TRPC3: Short transient receptor potential channel 3 (TRPC3, Homo sapiens, UniProt Q13507)

C=CC(=O)N1CCC(COCC(=O)N2CCN(c3nc(-c4cnc(N)nc4C(F)F)nc(N4CCOC[C@@H]4C)n3)CC2)CC1
remaining binding (Serine/threonine-protein kinase WNK4 (WNK4, Homo sapiens, UniProt Q96J92); binding, competition with immobilised ligand; 1 µM): 46%

COc1cc(-c2cncc3c2CN(C)Cc2cc(N4CCNCC4)ccc2-3)cc(OC)c1OC
remaining activity (Interferon-induced, double-stranded RNA-activated protein kinase (EIF2AK2, Homo sapiens, UniProt P19525); enzyme activity, inhibitor; 1 µM): 102%

CNc1ncc2c(/C=C/C(=O)N3CCC(OC)CC3)nn(Cc3cccc(C(F)(F)F)c3)c2n1
remaining activity (Tyrosine-protein kinase Fgr (FGR, Homo sapiens, UniProt P09769); enzyme activity, inhibitor, radiometric; 1 µM): 90%

C=CC(=O)N1C[C@@H](n2nc(C#Cc3c(F)cc4c(ncn4C4CC4)c3F)c(C(N)=O)c2NC)C[C@@H]1COC
inhibition (Serine/threonine-protein kinase 10 (STK10, Homo sapiens, UniProt O94804); enzyme activity, inhibitor, mobility shift; 1 µM): 64.6%

CCNC(=O)c1cnn(-c2ccc(-n3ccc(Cl)c(Cl)c3=O)cc2)c1C(F)(F)F
inhibition (TRPC3; ion current, inhibitor, patch clamp; HEK293; 10 µM): 95.7%

C=CC(=O)Nc1ccccc1C(=O)Nc1ccc(C#Cc2ccc(OC)cc2)nn1
inhibition (Fibroblast growth factor receptor 1 (FGFR1, Homo sapiens, UniProt P11362); enzyme activity, inhibitor, radiometric; 1 µM): 3%

CCNC(=O)c1cn(-c2ccc(-n3ccc(Cl)c(Cl)c3=O)cc2)nc1C(F)(F)F
inhibition (TRPC3; ion current, inhibitor, patch clamp; HEK293; 10 µM): > 90%

Cc1cc([C@@H](C)Nc2ccccc2C(=O)O)c2nc(N3CCC(F)(F)CC3)c(C#N)c(=O)n2c1
remaining binding (MAP kinase-interacting serine/threonine-protein kinase 2 (MKNK2, Homo sapiens, UniProt Q9HBH9); binding, competition with immobilised ligand; 10 µM): 100%

CCOC(=O)c1cnn(-c2ccc(NC(=O)C(Cl)=C(Cl)Cl)cc2)c1C(F)(F)F
inhibition (TRPC3; ion current, inhibitor, patch clamp; HEK293; 10 µM): 88.6%

COc1ccc(CNC(=O)c2cc3c(cc2[N+](=O)[O-])OCO3)cc1
inhibition (Myeloperoxidase (MPO, Homo sapiens, UniProt P05164); enzyme activity, inhibitor; 5 µM): > 50%
